The source made the active and inactive calls.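 The calls were made as follows: active = GFP response above 150% of the DMSO control; inconclusive = fewer than 70 events counted in any yeast strain; inactive = the rest.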
Test: RPL19A-GFP modulators, yeast TOR pathway, confirmation, cell-based, S. cerevisiae, flow cytometry, cherry picks, mother/daughter gates (AID 2270)
Details: S. cerevisiae RPL19A-GFP strain, 3 h, measured here: mother cell gate, at 10 µM, stronger effect = lower value, 100 = same GFP as DMSO wells
In the case of `Cc1ccc(C(=O)OCC(=O)Nc2ccccc2Sc2ccccc2)cc1C`, the GFP response vs DMSO is reported as 99.7%.
Work on `CCCCCCc1cc2cc(-c3nnc(-c4ccccc4OC)o3)c(=O)oc2cc1O` yielded a GFP response vs DMSO of 98.4%.
`O=C(OCn1ncc(Br)c(Br)c1=O)c1ccc(F)cc1` showed a GFP response vs DMSO of 94.8%.
`CSc1ccc(-c2cc(=O)c3ccccc3o2)cc1` showed a GFP response vs DMSO of 92.5%.
Work on `c1cc2c(cc1C1CCCCC1)c1c3n2CCCNC3CCC1` (stereo not drawn) yielded a GFP response vs DMSO of 100%.
For `CCOC(=O)C1(CCCc2ccccc2)CCN(C(=O)c2cc(C)nn2CC)CC1`, the GFP response vs DMSO was 99.8%.
Compound `Cn1cnnc1SCC(=O)Nc1nc(-c2ccc(F)cc2)cs1` has a GFP response vs DMSO of 101%.
`O=C1C=C(c2ccccc2)C(=O)N1Nc1ccccc1` gave a GFP response vs DMSO of 64.5%.
`S=C(Sc1ccc(Cl)cc1)Sc1ccc(Cl)cc1` showed a GFP response vs DMSO of 95.1%.
For `O=C(O)c1ccc(N/N=C/c2c(F)cccc2Cl)cc1`, the GFP response vs DMSO was 98.1%.
In the case of `Cc1ccc(-c2csc(NC(=O)c3ccno3)n2)cc1`, the GFP response vs DMSO is reported as 96.5%.
Compound `Cc1nn(C)cc1C(C)NC(=O)c1cc(COc2ccc(F)c(F)c2)on1` (stereo not drawn) has a GFP response vs DMSO of 102%.
`CN(O)/C=c1/ccc2c(n1)C(=O)C=CC=2` showed a GFP response vs DMSO of 100%.
For `CCOc1ccc(S(=O)(=O)n2ccnc2C)cc1`, the GFP response vs DMSO was 98.4%.
In the case of `CCCCN(CC)S(=O)(=O)c1ccc(C(=O)Nc2nnc(-c3ccccc3Cl)o2)cc1`, the GFP response vs DMSO is reported as 98.5%.
Compound `Oc1c(CN2CCCCC2)cc(Br)c2cccnc12` has a GFP response vs DMSO of 105%.
With `O=C(O)c1ccc(N/N=C/C(Br)=C/c2ccccc2)cc1` the GFP response vs DMSO was 96.7%.
Work on `Cc1ccc(NC(=O)COc2ccc(Br)cc2C)cc1` yielded a GFP response vs DMSO of 100%.
For `CCCn1c(=O)c(C(=O)Nc2ccccc2C(=O)OCC)c(O)c2ccccc21`, the GFP response vs DMSO was 95.2%.
For `N#C/C(C(=O)Nc1ccc(Cl)cc1)=C(/S)Nc1ccccc1`, the GFP response vs DMSO was 99.3%.
With `CN1/C(=C\C(=O)c2cccc(S(=O)(=O)N3CCCCC3)c2)C(C)(C)c2ccccc21` the GFP response vs DMSO was 97.2%.
In the case of `CCn1c(=O)c(C(=O)NCc2ccc(OC)cc2)c(O)c2ccccc21`, the GFP response vs DMSO is reported as 98.4%.
`C/C(=N/NS(=O)(=O)c1ccccc1)c1ccc(NC(=O)C(F)(F)F)cc1` gave a GFP response vs DMSO of 103%.
Compound `CS(=O)(=O)c1nc(-c2ccccc2)cc(C(F)(F)F)n1` has a GFP response vs DMSO of 95.9%.
`CCOc1ccc(/C=C/C(=O)c2c(O)cc(C)oc2=O)cc1` gave a GFP response vs DMSO of 94.6%.
`CCCc1[nH]nc2c1C(c1cccnc1)C(C#N)=C(N)O2` (stereo not drawn) showed a GFP response vs DMSO of 99.2%.
For `O=C1CC(Sc2nnc(-c3ccccc3)o2)C(=O)N1c1ccccc1` (stereo not drawn), the GFP response vs DMSO was 100%.
`O=C(NNC(=O)C1CCCCC1)C(=O)NC1CCCCC1` gave a GFP response vs DMSO of 99.3%.
`Cc1ccc(/C(C#N)=C\c2ccc(N3CCOCC3)o2)cc1` gave a GFP response vs DMSO of 98%.
`N/C(Cc1ccc(Cl)c(Cl)c1)=N\OC(=O)c1cccs1` gave a GFP response vs DMSO of 83%.
Work on `Cn1cc([N+](=O)[O-])c(C(=O)Nc2nc(-c3ccc(Cl)cc3)cs2)n1` yielded a GFP response vs DMSO of 96.5%.
In the case of `CCCOc1ccc(C(=O)NNC(=S)NC(=O)c2ccccc2)cc1`, the GFP response vs DMSO is reported as 113%.
Work on `COc1ccc(N2C(=O)c3cccc4cccc(c34)C2=O)nn1` yielded a GFP response vs DMSO of 98.7%.
`Clc1ccc(OCCn2cnc3ccccc32)c(Cl)c1` gave a GFP response vs DMSO of 89.4%.
With `N#C/C(=C\c1ccccn1)c1nc2ccccc2s1` the GFP response vs DMSO was 172%.
Work on `COc1ccc(S(=O)(=O)NCC(=O)N(CC(=O)NCc2ccco2)Cc2ccc(F)cc2)cc1` yielded a GFP response vs DMSO of 101%.
For `Cc1cc(OCc2ccc(C(=O)NN=C3CCCC3)cc2)ccc1Cl`, the GFP response vs DMSO was 96.1%.
`CCCCC(=O)NNC(=S)NC(=O)c1ccc(C)cc1` gave a GFP response vs DMSO of 111%.
`Cc1ccc(N2C(=O)C3C4C=CC(CNC(=S)Nc5ccc(F)cc5)(O4)C3C2=O)cc1` (stereo not drawn) showed a GFP response vs DMSO of 97.5%.

Test: LAP4-GFP expression modulators in yeast, confirmation, cell-based, cherry picks, flow cytometry, mother/daughter gates (AID 2271);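 also: ratio of sample to DMSO plate mean so 100% equals DMSO level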
Details: S. cerevisiae LAP4-GFP strain, 3 h, at 10 µM, stronger effect = higher value, 100 means same as DMSO control
Procedure, shortened: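 System: Alexa 633-stained baker's yeast GFP-fusion strain; quantity: 0.2 OD600 cells; timing: compound exposure 3 h at 30 °C, end-over-end rotation; detection: HT flow cytometry, GFP fluorescence channel; measure: per-gate (all, mother, daughter) GFP response vs DMSO; control set: DMSO-only negative wells, rapamycin 400 ng/mL positive wells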
For `Cc1ccc(C(=O)OCC(=O)Nc2ccccc2Sc2ccccc2)cc1C`, the GFP response relative to DMSO was 96.1% (inactive).
For `CCCCCCc1cc2cc(-c3nnc(-c4ccccc4OC)o3)c(=O)oc2cc1O`, the GFP response relative to DMSO was 111% (inactive).
In the case of `O=C(OCn1ncc(Br)c(Br)c1=O)c1ccc(F)cc1`, the GFP response relative to DMSO is reported as 210% (active).
With `CSc1ccc(-c2cc(=O)c3ccccc3o2)cc1` the GFP response relative to DMSO was 117% (inactive).
For `c1cc2c(cc1C1CCCCC1)c1c3n2CCCNC3CCC1` (stereo not drawn), the GFP response relative to DMSO was 101% (inactive).
In the case of `CCOC(=O)C1(CCCc2ccccc2)CCN(C(=O)c2cc(C)nn2CC)CC1`, the GFP response relative to DMSO is reported as 98.8% (inactive).
With `Cn1cnnc1SCC(=O)Nc1nc(-c2ccc(F)cc2)cs1` the GFP response relative to DMSO was 97% (inactive).
With `O=C1C=C(c2ccccc2)C(=O)N1Nc1ccccc1` the GFP response relative to DMSO was 124% (inactive).
With `S=C(Sc1ccc(Cl)cc1)Sc1ccc(Cl)cc1` the GFP response relative to DMSO was 112% (inactive).
With `O=C(O)c1ccc(N/N=C/c2c(F)cccc2Cl)cc1` the GFP response relative to DMSO was 124% (inactive).
For `Cc1ccc(-c2csc(NC(=O)c3ccno3)n2)cc1`, the GFP response relative to DMSO was 103% (inactive).
In the case of `Cc1nn(C)cc1C(C)NC(=O)c1cc(COc2ccc(F)c(F)c2)on1` (stereo not drawn), the GFP response relative to DMSO is reported as 93.8% (inactive).
For `CN(O)/C=c1/ccc2c(n1)C(=O)C=CC=2`, the GFP response relative to DMSO was 192% (active).
In the case of `CCOc1ccc(S(=O)(=O)n2ccnc2C)cc1`, the GFP response relative to DMSO is reported as 96.2% (inactive).
In the case of `CCCCN(CC)S(=O)(=O)c1ccc(C(=O)Nc2nnc(-c3ccccc3Cl)o2)cc1`, the GFP response relative to DMSO is reported as 97.9% (inactive).
For `Oc1c(CN2CCCCC2)cc(Br)c2cccnc12`, the GFP response relative to DMSO was 208% (active).
In the case of `O=C(O)c1ccc(N/N=C/C(Br)=C/c2ccccc2)cc1`, the GFP response relative to DMSO is reported as 131% (inactive).
With `Cc1ccc(NC(=O)COc2ccc(Br)cc2C)cc1` the GFP response relative to DMSO was 107% (inactive).
For `CCCn1c(=O)c(C(=O)Nc2ccccc2C(=O)OCC)c(O)c2ccccc21`, the GFP response relative to DMSO was 95.3% (inactive).
In the case of `N#C/C(C(=O)Nc1ccc(Cl)cc1)=C(/S)Nc1ccccc1`, the GFP response relative to DMSO is reported as 105% (inactive).
In the case of `CN1/C(=C\C(=O)c2cccc(S(=O)(=O)N3CCCCC3)c2)C(C)(C)c2ccccc21`, the GFP response relative to DMSO is reported as 95.4% (inactive).
For `CCn1c(=O)c(C(=O)NCc2ccc(OC)cc2)c(O)c2ccccc21`, the GFP response relative to DMSO was 97.7% (inactive).
For `C/C(=N/NS(=O)(=O)c1ccccc1)c1ccc(NC(=O)C(F)(F)F)cc1`, the GFP response relative to DMSO was 94.2% (inactive).
For `CS(=O)(=O)c1nc(-c2ccccc2)cc(C(F)(F)F)n1`, the GFP response relative to DMSO was 192% (active).
For `CCOc1ccc(/C=C/C(=O)c2c(O)cc(C)oc2=O)cc1`, the GFP response relative to DMSO was 120% (inactive).
For `CCCc1[nH]nc2c1C(c1cccnc1)C(C#N)=C(N)O2` (stereo not drawn), the GFP response relative to DMSO was 99.2% (inactive).
For `O=C1CC(Sc2nnc(-c3ccccc3)o2)C(=O)N1c1ccccc1` (stereo not drawn), the GFP response relative to DMSO was 106% (inactive).
For `O=C(NNC(=O)C1CCCCC1)C(=O)NC1CCCCC1`, the GFP response relative to DMSO was 98.8% (inactive).
With `Cc1ccc(/C(C#N)=C\c2ccc(N3CCOCC3)o2)cc1` the GFP response relative to DMSO was 102% (inactive).
In the case of `N/C(Cc1ccc(Cl)c(Cl)c1)=N\OC(=O)c1cccs1`, the GFP response relative to DMSO is reported as 226% (active).
In the case of `Cn1cc([N+](=O)[O-])c(C(=O)Nc2nc(-c3ccc(Cl)cc3)cs2)n1`, the GFP response relative to DMSO is reported as 102% (inactive).
In the case of `CCCOc1ccc(C(=O)NNC(=S)NC(=O)c2ccccc2)cc1`, the GFP response relative to DMSO is reported as 149% (inactive).
For `COc1ccc(N2C(=O)c3cccc4cccc(c34)C2=O)nn1`, the GFP response relative to DMSO was 89% (inactive).
In the case of `Clc1ccc(OCCn2cnc3ccccc32)c(Cl)c1`, the GFP response relative to DMSO is reported as 134% (inactive).
In the case of `N#C/C(=C\c1ccccn1)c1nc2ccccc2s1`, the GFP response relative to DMSO is reported as 584% (active).
In the case of `COc1ccc(S(=O)(=O)NCC(=O)N(CC(=O)NCc2ccco2)Cc2ccc(F)cc2)cc1`, the GFP response relative to DMSO is reported as 99.5% (inactive).
In the case of `Cc1cc(OCc2ccc(C(=O)NN=C3CCCC3)cc2)ccc1Cl`, the GFP response relative to DMSO is reported as 132% (inactive).
In the case of `CCCCC(=O)NNC(=S)NC(=O)c1ccc(C)cc1`, the GFP response relative to DMSO is reported as 249% (active).
In the case of `Cc1ccc(N2C(=O)C3C4C=CC(CNC(=S)Nc5ccc(F)cc5)(O4)C3C2=O)cc1` (stereo not drawn), the GFP response relative to DMSO is reported as 102% (inactive).

Source: PubChem BioAssay
